Measurements: ChEMBL document CHEMBL1124774, “Synthesis and biological activity of some derivatives of rifamycin P” (1990)
Values after ≈ are worked out from the molar mass of the structure shown.

Experiments:
Escherichia coli = test: In vitro antibacterial activity of compound against Escherichia coli SKF 12140; assay type: functional
Klebsiella pneumoniae = test: In vitro antibacterial activity of compound against Klebsiella pneumoniae ISM; assay type: functional
[1] = test system: Mycobacterium scrofulaceum; test: In vitro activity of compound against slowly growing Mycobacterium scrofulaceum 1292; assay type: functional
Summary of the method: (§1)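 Medium was Middlebrook 7H10 agar with 2% glycerol and 10% OADC. Organisms from Loevenstein-Jensen slants were grown in 7H9 broth with 0.5% Tween and 10% OADC, adjusted to McFarland no. 1, and spotted with a multipoint inoculator. Sealed plates were incubated at 22, 30 or 37 °C for 4-20 days depending on strain.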

[2] = test system: Mycobacterium scrofulaceum; test: In vitro activity of compound against slowly growing Mycobacterium scrofulaceum 1293; assay type: functional; summary of the method: as §1
[3] = test system: Mycobacterium scrofulaceum; test: In vitro activity of compound against slowly growing Mycobacterium scrofulaceum 1297; assay type: functional; summary of the method: as §1
[4] = test system: Mycobacterium scrofulaceum; test: In vitro activity of compound against slowly growing Mycobacterium scrofulaceum 1301; assay type: functional; summary of the method: as §1
Mycobacterium xenopi [5] = test: In vitro activity compound against slowly growing Mycobacterium xenopi 1446; assay type: functional; summary of the method: as §1
Mycobacterium xenopi [6] = test: In vitro activity of compound against slowly growing Mycobacterium xenopi 554; assay type: functional; summary of the method: as §1
Mycobacterium xenopi [7] = test: In vitro activity of compound against slowl growingy Mycobacterium xenopi 555; assay type: functional; summary of the method: as §1
Mycolicibacterium phlei [8] = test: In vitro activity of compound against rapidly growing Mycobacterium phlei 141; assay type: functional; summary of the method: as §1
Mycolicibacterium phlei [9] = test: In vitro activity of compound against rapidly growing Mycobacterium phlei 1283; assay type: functional; summary of the method: as §1
Mycolicibacterium phlei [10] = test: In vitro activity of compound against rapidly growing Mycobacterium phlei 1289; assay type: functional; summary of the method: as §1
Mycobacterium kansasii [11] = test: In vitro activity compound against slowly growing Mycobacterium kansasii 1298; assay type: functional; summary of the method: as §1
Mycobacterium kansasii [12] = test: In vitro activity of compound against slowly growing Mycobacterium kansasii 1299; assay type: functional; summary of the method: as §1
Mycobacterium marinum [13] = test: In vitro activity of compound against slowly growing Mycobacterium marinum 1388; assay type: functional; summary of the method: as §1
Mycobacterium marinum [14] = test: In vitro activity of compound against slowly growing Mycobacterium marinum 1390; assay type: functional; summary of the method: as §1
Mycobacterium marinum [15] = test: In vitro activity of compound against slowly growing Mycobacterium marinum 1391; assay type: functional; summary of the method: as §1
[16] = test system: Mycolicibacterium fortuitum; test: In vitro activity of compound against rapidly growing Mycobacterium fortuitum 114; assay type: functional; summary of the method: as §1
[17] = test system: Mycolicibacterium fortuitum; test: In vitro activity of compound against rapidly growing Mycobacterium fortuitum 1285; assay type: functional; summary of the method: as §1
[18] = test system: Mycolicibacterium fortuitum; test: In vitro activity of compound against rapidly growing Mycobacterium fortuitum 1287; assay type: functional; summary of the method: as §1
[19] = test system: Mycolicibacterium fortuitum; test: In vitro activity compound against rapidly growing Mycobacterium fortuitum 1302; assay type: functional; summary of the method: as §1
[20] = test system: Mycolicibacterium fortuitum; test: In vitro activity of compound against rapidly growing Mycobacterium fortuitum 646; assay type: functional; summary of the method: as §1
[21] = test system: Mycolicibacterium fortuitum; test: In vitro activity of compound against rapidly growing Mycobacterium fortuitum 726; assay type: functional; summary of the method: as §1
Mycobacterium gordonae [22] = test: In vitro activity of compound against slowly growing Mycobacterium gordonae 1294; assay type: functional; summary of the method: as §1
Mycobacterium gordonae [23] = test: In vitro activity of compound against slowly growing Mycobacterium gordonae 1441; assay type: functional; summary of the method: as §1
Mycobacterium kansasii [24] = test: In vitro activity compound against slowly growing Mycobacterium kansasii 1291; assay type: functional; summary of the method: as §1
[25] = test system: Mycolicibacterium flavescens; test: In vitro activity of compound against rapidly growing Mycobacterium flavescens 1284; assay type: functional; summary of the method: as §1
[26] = test system: Mycolicibacterium flavescens; test: In vitro activity of compound against rapidly growing Mycobacterium flavescens 1286; assay type: functional; summary of the method: as §1
Mycobacterium marinum [27] = test: In vitro activity of compound against slowly growing Mycobacterium marinum 1392 h; assay type: functional; summary of the method: as §1
Mycobacterium marinum [28] = test: In vitro activity of compound against slowly growing Mycobacterium marinum 1393; assay type: functional; summary of the method: as §1
Mycobacterium marinum [29] = test: In vitro activity of compound against slowly growing Mycobacterium marinum 1394; assay type: functional; summary of the method: as §1
Mycobacterium marinum [30] = test: In vitro activity of compound against slowly growing Mycobacterium marinum 1447; assay type: functional; summary of the method: as §1
[31] = test system: Mycobacterium tuberculosis; test: In vitro antibacterial activity of compound against Mycobacterium tuberculosis H37Rv ATCC 9660; assay type: functional
Mycobacterium avium = test: 50% inhibition of the 20 Mycobacterium (MAC) avium complex clinical isolates; assay type: functional
Summary of the method: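 Agar-dilution MICs, 2-fold dilutions over 128-0.0001 μg/mL, on Middlebrook 7H10 agar with 2% glycerol and 10% OADC. Organisms from Loevenstein-Jensen slants were grown in 7H9 broth with 0.5% Tween and 10% OADC, adjusted to McFarland no. 1, and spotted with a multipoint inoculator. Plates were sealed and incubated at 22, 30 or 37 °C for 4-20 days depending on strain.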

Neisseria gonorrhoeae = test: In vitro antibacterial activity of compound against Neisseria gonorrhoeae ISM 68/126; assay type: functional
Pseudomonas aeruginosa = test: In vitro antibacterial activity of compound against Pseudomonas aeruginosa ATCC 10145; assay type: functional
Summary of the method: (§2)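 Twofold microdilution MIC in Iso-Sensitest broth over 128-0.0001 µg/mL. Inoculum was 10^4 cfu/mL, with incubation at 37 °C for 18-24 h.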

Proteus vulgaris = test: In vitro antibacterial activity of compound against Proteus vulgaris X19H ATCC 881; assay type: functional
Staphylococcus aureus [32] = test: Activity in the murine model (OS route) of Staphylococcus aureus tour septicemia; assay type: functional
Summary of the method: (§3)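 Male and female CD1 mice (18-22 g) were infected ip with S. aureus Tour. The challenge was set so untreated mice died within 48 h. Groups were five mice, dosed once daily for 3 days starting immediately after infection. ED50 was calculated on day 10 from the percentage surviving at each dose.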

Staphylococcus aureus [33] = test: Activity in the murine model (subcutaneous route) of Staphylococcus aureus tour septicemia; assay type: functional; conditions: sc; summary of the method: as §3
[34] = test system: Staphylococcus epidermidis; test: In vitro antibacterial activity of compound against Staphylococcus epidermidis ATCC 12228; assay type: functional; summary of the method: as §2
Streptococcus pyogenes [35] = test: Inhibitory concentration of compound against Streptococcus pyogenus septicemia in the mouse, administarted in OS route; assay type: functional
Summary of the method: (§4)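 Male and female CD1 mice (18-22 g) were infected ip with S. pyogenes C203, with the challenge set so untreated mice died within 48 h. Groups of five received a single treatment immediately after infection. ED50 was calculated from the percentage surviving at each dose on day 10.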

Streptococcus pyogenes [36] = test: Inhibitory concentration of compound against Streptococcus pyogenus septicemia in the mouse, administarted in subcutaneous route; assay type: functional; conditions: sc; summary of the method: as §4
Streptococcus pyogenes [37] = test: Minimum inhibitory concentration of compound against Streptococcus pyogenus septicemia in the mouse; assay type: functional
Streptococcus pyogenes [38] = test: In vitro antibacterial activity of compound against Streptococcus pyogenes C 203 SKF 13400; assay type: functional
Summary of the method: (§5)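 Streptococcal MICs were run by twofold microdilution in Todd-Hewitt broth over 128-0.0001 µg/mL. Inoculum was 10^4 cfu/mL, with incubation at 37 °C for 18-24 h.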

Staphylococcus aureus [39] = test: In vitro antibacterial activity of compound against Staphylococcus aureus Tour L 165; assay type: functional; summary of the method: as §2
Streptococcus pneumoniae = test: In vitro antibacterial activity of compound against Streptococcus pneumoniae UC 41; assay type: functional; summary of the method: as §5
Enterococcus faecalis = test: In vitro antibacterial activity of compound against Streptococcus faecalis ATCC 7080.; assay type: functional; summary of the method: as §2
[40] = test system: Mycolicibacterium fortuitum; test: In vitro activity of compound against rapidly growing Mycobacterium fortuitum 645; assay type: functional; summary of the method: as §1
Haemophilus influenzae = test: In vitro antibacterial activity of compound against Haemophilus influenzae ATCC 19418; assay type: functional
Mycobacterium xenopi [41] = test: In vitro activity of compound against slowly growing Mycobacterium xenopi 556; assay type: functional; summary of the method: as §1
Mycobacteroides chelonae = test: In vitro activity of compound against rapidly growing Mycobacterium chelonae 1443

Q: Which results are given for `CO[C@H]1/C=C/O[C@@]2(C)Oc3c(C)c(O)c4c(O)c(c(/C=N/N5CCN(C)CC5)c(O)c4c3C2=O)NC(=O)/C(C)=C\C=C\[C@H](C)[C@H](O)[C@@H](C)[C@@H](O)[C@@H](C)[C@H](OC(C)=O)[C@@H]1C` [RIFAMPIN]?
A: MIC (Escherichia coli): 8 µg/mL (≈ 9.72 µM); MIC (Klebsiella pneumoniae): 16 µg/mL (≈ 19.4 µM); MIC [1]: 0.063 µg/mL (≈ 0.0766 µM); MIC [2]: 0.063 µg/mL (≈ 0.0766 µM); MIC [3]: 0.125 µg/mL (≈ 0.152 µM); MIC [4]: 8 µg/mL (≈ 9.72 µM); MIC (Mycobacterium xenopi [5]): 1 µg/mL (≈ 1.22 µM); MIC (Mycobacterium xenopi [6]): 1 µg/mL (≈ 1.22 µM); MIC (Mycobacterium xenopi [7]): 1 µg/mL (≈ 1.22 µM); MIC (Mycolicibacterium phlei [8]): 0.032 µg/mL (≈ 0.0389 µM); MIC (Mycolicibacterium phlei [9]): 0.25 µg/mL (≈ 0.304 µM); MIC (Mycolicibacterium phlei [10]): 8 µg/mL (≈ 9.72 µM); MIC (Mycobacterium kansasii [11]): 0.125 µg/mL (≈ 0.152 µM); MIC (Mycobacterium kansasii [12]): 8 µg/mL (≈ 9.72 µM); MIC (Mycobacterium marinum [13]): 1 µg/mL (≈ 1.22 µM); MIC (Mycobacterium marinum [14]): 2 µg/mL (≈ 2.43 µM); MIC (Mycobacterium marinum [15]): 0.5 µg/mL (≈ 0.608 µM); MIC [16]: 128 µg/mL (≈ 156 µM); MIC [17]: 4 µg/mL (≈ 4.86 µM); MIC [18]: 2 µg/mL (≈ 2.43 µM); MIC [19]: 1 µg/mL (≈ 1.22 µM); MIC [20]: 128 µg/mL (≈ 156 µM); MIC [21]: 32 µg/mL (≈ 38.9 µM); MIC (Mycobacterium gordonae [22]): 0.5 µg/mL (≈ 0.608 µM); MIC (Mycobacterium gordonae [23]): 4 µg/mL (≈ 4.86 µM); MIC (Mycobacterium kansasii [24]): 16 µg/mL (≈ 19.4 µM); MIC [25]: 128 µg/mL (≈ 156 µM); MIC [26]: 0.25 µg/mL (≈ 0.304 µM); MIC (Mycobacterium marinum [27]): 0.5 µg/mL (≈ 0.608 µM); MIC (Mycobacterium marinum [28]): 0.5 µg/mL (≈ 0.608 µM); MIC (Mycobacterium marinum [29]): 0.5 µg/mL (≈ 0.608 µM); MIC (Mycobacterium marinum [30]): 1 µg/mL (≈ 1.22 µM); MIC [31]: 0.25 µg/mL (≈ 0.304 µM); MIC50 (Mycobacterium avium): 16 µg/mL (≈ 19.4 µM); MIC (Neisseria gonorrhoeae): 0.125 µg/mL (≈ 0.152 µM); MIC (Pseudomonas aeruginosa): 8 µg/mL (≈ 9.72 µM); MIC (Proteus vulgaris): 8 µg/mL (≈ 9.72 µM); ED50 (Staphylococcus aureus [32]): 0.28 mg/kg; ED50 (Staphylococcus aureus [33]): 0.09 mg/kg; MIC [34]: 0.008 µg/mL (≈ 0.00972 µM); ED50 (Streptococcus pyogenes [35]): 0.47 mg/kg; ED50 (Streptococcus pyogenes [36]): 0.35 mg/kg; MIC (Streptococcus pyogenes [37]): 0.063 µg/mL (≈ 0.0766 µM); MIC (Streptococcus pyogenes [38]): 0.063 µg/mL (≈ 0.0766 µM); MIC (Staphylococcus aureus [39]): 0.016 µg/mL (≈ 0.0194 µM); MIC (Streptococcus pneumoniae): 0.063 µg/mL (≈ 0.0766 µM); MIC (Enterococcus faecalis): 1 µg/mL (≈ 1.22 µM); MIC [40]: 4 µg/mL (≈ 4.86 µM); MIC (Haemophilus influenzae): 0.125 µg/mL (≈ 0.152 µM); MIC (Mycobacterium xenopi [41]): 1 µg/mL (≈ 1.22 µM); MIC (Mycobacteroides chelonae): > 128 µg/mL
